# Source: ChEMBL document CHEMBL1127013, “Glycosylated derivatives of benzophenone, benzhydrol, and benzhydril as potential venous antithrombotic agents” (1993)
# Key:
# Assay type in all cases: functional
# Rattus norvegicus [1] = test: Effective dose administered by intravenous route before injection of thrombogenic agent in rat model
# Summary of the method: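 Intravenous dosing in rats at various times before the factor Xa thrombogenic challenge. Thrombus was isolated from the vein segment, dried 24 h at 55 °C and weighed. ED50 was calculated by linear regression with 95% confidence limits.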
# Rattus norvegicus [2] = test: Percentage reduction of thrombus formation by weight in rat (intraperitoneal administration); parameters: concentration or dose not given beside the values
# Summary of the method: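 Rat venous stasis thrombosis model using a factor Xa thrombogenic challenge 4 h after intraperitoneal dosing in carboxymethylcellulose at 5 mL/kg. Dose was 100 mg/kg when the mouse lethal dose exceeded 800 mg/kg, otherwise 1/10 of LD50. Body temperature was kept near 37 °C. Thrombus was excised from the split vein, dried 24 h at 55 °C and weighed. Read-out is % reduction in thrombus weight, with 5–10 rats per lot.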
# Rattus norvegicus [3] = test: Antithrombotic activity was determined at 100 mg/kg for nonlethal dose in rat
# Summary of the method: (§1)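 Rats received 100 mg/kg intraperitoneally in (carboxymethyl)cellulose (5 mL/kg), for substances with a mouse lethal dose above 800 mg/kg. Factor Xa was injected 4 h later to induce venous thrombosis, with body temperature near 37 °C. Clamps were placed 15 min after partial flow was restored. The thrombus was excised, dried 24 h at 55 °C and weighed. The result is % reduction of thrombus weight, with 5–10 rats per lot.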
# Rattus norvegicus [4] = test: Antithrombotic activity at 100 mg/kg for nonlethal dose in rat; summary of the method: as §1
# Rattus norvegicus [5] = test: Antithrombotic activity at 100 mg/kg in rat; summary of the method: as §1
# Rattus norvegicus [6] = test: Effective dose administered orally (4h before injection of the thrombotic stimulus) with reduced thrombus weight in dose-related manner; conditions: po
# Rattus norvegicus [7] = test: Antithrombotic activity at 1/10 mg/kg in rat
# Summary of the method: (§2)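 Rat venous thrombosis model with factor Xa as the thrombogenic stimulus, injected 4 h after intraperitoneal dosing in (carboxymethyl)cellulose vehicle (5 mL/kg). Dose was 1/10 of the mouse LD50. Body temperature was kept near 37 °C. The vein was clamped 15 min after partial flow was restored. The thrombus was dried 24 h at 55 °C and weighed. The result is % reduction of thrombus weight, with 5–10 rats per lot.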
# Rattus norvegicus [8] = test: Antithrombotic activity at 1/10 mg/kg for lethal dose in rat; summary of the method: as §2
Compound,Activity (Rattus norvegicus [2]),LD0 (Rattus norvegicus [3]),other results
O=C(O)C1OC(OC2C(COS(=O)(=O)O)OC(CO)C(NS(=O)(=O)O)C2O)C(OS(=O)(=O)O)C(O)C1CO (centres undefined),–,–,ED50 (Rattus norvegicus [1]): 0.15 mg/kg
COc1ccc(C(=O)c2ccc(O[C@@H]3OC[C@@H](O)[C@H](O)[C@H]3O)cc2)cc1,44%,>800 mg,–
O[C@@H]1[C@@H](O)[C@H](Oc2ccc(Cc3ccccc3Cl)cc2)OC[C@H]1O,0%,>800 mg,–
Cc1cc(C(=O)c2ccccc2C)ccc1O[C@@H]1OC[C@@H](O)[C@H](O)[C@H]1O,62%,–,–
Cc1ccc(O[C@@H]2OC[C@@H](O)[C@H](O)[C@H]2O)c(C(=O)c2ccccc2C)c1,0%,>800 mg,–
O=[N+]([O-])c1cccc(Cc2ccc(O[C@@H]3OC[C@@H](O)[C@H](O)[C@H]3O)cc2)c1,32%,>800 mg,–
O=C(c1ccc(Cl)cc1)c1cccc(O[C@@H]2OC[C@@H](O)[C@H](O)[C@H]2O)c1,0%,–,LD50 (Rattus norvegicus [4]): 220 mg
O=C(c1ccc(O[C@@H]2OC[C@@H](O)[C@H](O)[C@H]2O)cc1)c1cccc([N+](=O)[O-])c1,39%,>800 mg,–
O=C(c1ccccc1)c1ccc(O[C@@H]2O[C@H](CO)[C@@H](O)[C@H](O)[C@H]2O)cc1,25%,>800 mg,–
O=[N+]([O-])c1cccc(C(O)c2ccc(O[C@@H]3OC[C@@H](O)[C@H](O)[C@H]3O)cc2)c1 (some centres undefined),63%,–,LD50 (Rattus norvegicus [5]): 600 mg
O[C@@H]1[C@@H](O)[C@H](Oc2ccc(Cc3ccccc3)cc2)OC[C@H]1O,12%,>800 mg,–
O=[N+]([O-])c1ccc(Cc2ccc(O[C@@H]3OC[C@@H](O)[C@H](O)[C@H]3O)cc2)cc1,80%,–,ED50 (Rattus norvegicus [6]): 24 mg/kg; LD50 (Rattus norvegicus [5]): 650 mg
O=C(c1ccc([N+](=O)[O-])cc1)c1cccc(O[C@@H]2OC[C@@H](O)[C@H](O)[C@H]2O)c1,61%,>800 mg,–
O=C(c1ccc(O[C@@H]2OC[C@@H](O)[C@H](O)[C@H]2O)cc1)c1ccc([N+](=O)[O-])cc1,0%,>800 mg,–
OC(c1ccc(Cl)cc1)c1ccc(O[C@@H]2OC[C@@H](O)[C@H](O)[C@H]2O)cc1 (some centres undefined),39%,>800 mg,–
O=C(c1ccc(O[C@@H]2OC[C@@H](O)[C@H](O)[C@H]2O)cc1)c1ccccc1Cl,76%,>800 mg,–
COc1ccc(Cc2ccc(O[C@@H]3OC[C@@H](O)[C@H](O)[C@H]3O)cc2)cc1,43%,>800 mg,–
Cc1cc(C(O)c2ccccc2C)ccc1O[C@@H]1OC[C@@H](O)[C@H](O)[C@H]1O (some centres undefined),14%,–,LD50 (Rattus norvegicus [5]): 450 mg
Cc1ccccc1C(=O)c1cccc(O[C@@H]2OC[C@@H](O)[C@H](O)[C@H]2O)c1,0%,>800 mg,–
O=C(c1ccc(Cl)cc1)c1ccc(O[C@@H]2O[C@H](CO)[C@H](O)[C@H](O)[C@H]2O)cc1,0%,>800 mg,–
O=[N+]([O-])c1ccc(C(O)c2ccc(O[C@@H]3OC[C@@H](O)[C@H](O)[C@H]3O)cc2)cc1 (some centres undefined),80%,>800 mg,ED50 (Rattus norvegicus [1]): 17.8 mg/kg; ED50 (Rattus norvegicus [6]): 48 mg/kg
O[C@@H]1[C@@H](O)[C@H](Oc2ccc(Cc3ccc(Cl)cc3)cc2)OC[C@H]1O,22%,>800 mg,–
O=C(c1ccc(O[C@@H]2O[C@H](CO)[C@H](O)[C@H](O)[C@H]2O)cc1)c1ccc([N+](=O)[O-])cc1,0%,>800 mg,–
O=C(c1ccc(O[C@@H]2OC[C@@H](O)[C@H](O)[C@H]2O)cc1)c1ccc(C(F)(F)F)cc1,0%,>800 mg,–

Compound,Activity (Rattus norvegicus [2]),LD0 (Rattus norvegicus [3]),other results
O[C@@H]1[C@@H](O)[C@H](Oc2cccc(Cc3ccc(Cl)cc3)c2)OC[C@H]1O,46%,–,LD50 (Rattus norvegicus [5]): 500 mg
O[C@@H]1[C@@H](O)[C@H](Oc2ccc(Cc3ccc(Cl)cc3Cl)cc2)OC[C@H]1O,25%,–,LD50 (Rattus norvegicus [5]): 640 mg
O[C@@H]1[C@@H](O)[C@H](Oc2cccc(Cc3ccccc3)c2)OC[C@H]1O,39%,–,LD50 (Rattus norvegicus [5]): 200 mg
O=C(c1ccc(Cl)cc1)c1ccc(O[C@@H]2OC[C@@H](O)[C@H](O)[C@H]2O)cc1,37%,>800 mg,–
O=C(c1ccc(O[C@@H]2O[C@H](CO)[C@@H](O)[C@H](O)[C@@H]2O)cc1)c1ccc([N+](=O)[O-])cc1,0%,>800 mg,–
OC(c1ccc(O[C@@H]2OC[C@@H](O)[C@H](O)[C@H]2O)cc1)c1ccc(Cl)cc1Cl (some centres undefined),37%,–,LD50 (Rattus norvegicus [5]): 350 mg
O=C(c1ccccc1)c1cccc(O[C@@H]2OC[C@@H](O)[C@H](O)[C@H]2O)c1,60%,>800 mg,–
O=C(c1ccc(OC2O[C@H](CO)[C@@H](O[C@@H]3O[C@H](CO)[C@H](O)[C@H](O)[C@H]3O)[C@H](O)[C@H]2O)cc1)c1ccc([N+](=O)[O-])cc1 (some centres undefined),0%,>800 mg,–
OC(c1ccccc1)c1ccc(O[C@@H]2OC[C@@H](O)[C@H](O)[C@H]2O)cc1 (some centres undefined),37%,>800 mg,–
O=C(c1ccc(O[C@H]2O[C@H](CO)[C@@H](O)[C@H](O)[C@@H]2O)cc1)c1ccc([N+](=O)[O-])cc1,0%,>800 mg,–
O=C(c1ccccc1)c1ccc(O[C@@H]2OC[C@@H](O)[C@H](O)[C@H]2O)cc1,77%,–,LD50 (Rattus norvegicus [7]): 750 mg
O=C(c1ccc(O[C@@H]2O[C@H](CO)[C@@H](O)[C@H](O)[C@H]2O)cc1)c1ccc([N+](=O)[O-])cc1,0%,>800 mg,–
OC(c1ccc(O[C@@H]2OC[C@@H](O)[C@H](O)[C@H]2O)cc1)c1ccccc1Cl (some centres undefined),51%,>800 mg,–
C[C@@H]1O[C@H](Oc2ccc(C(=O)c3ccc([N+](=O)[O-])cc3)cc2)[C@H](O)[C@H](O)[C@H]1O,0%,>800 mg,–
Cc1ccc(C(=O)c2cccc(O[C@@H]3OC[C@@H](O)[C@H](O)[C@H]3O)c2)cc1,0%,>800 mg,–
N#Cc1ccc(C(=O)c2ccc(O[C@@H]3OC[C@@H](O)[C@H](O)[C@H]3O)cc2)cc1,0%,–,–
O=C(c1ccc(O[C@H]2OC[C@@H](O)[C@H](O)[C@H]2O)cc1)c1ccc([N+](=O)[O-])cc1,38%,–,LD50 (Rattus norvegicus [8]): 600 mg
OC(c1ccccc1)c1cccc(O[C@@H]2OC[C@@H](O)[C@H](O)[C@H]2O)c1 (some centres undefined),19%,>800,–
OC(c1ccc(Cl)cc1)c1cccc(O[C@@H]2OC[C@@H](O)[C@H](O)[C@H]2O)c1 (some centres undefined),0%,>800 mg,–
O=C(c1ccc(O[C@@H]2O[C@H](CO)[C@H](O[C@@H]3O[C@H](CO)[C@@H](O)[C@H](O)[C@H]3O)[C@H](O)[C@H]2O)cc1)c1ccc([N+](=O)[O-])cc1,17%,>800 mg,–
O=C(c1ccc(Cl)cc1)c1ccc(O[C@@H]2O[C@H](CO)[C@@H](O)[C@H](O)[C@H]2O)cc1,0%,>800 mg,–
Cc1ccc(C(=O)c2ccc(O[C@@H]3OC[C@@H](O)[C@H](O)[C@H]3O)cc2)cc1,0%,>800 mg,–
O=C(c1ccc(O[C@@H]2OC[C@@H](O)[C@H](O)[C@H]2O)cc1)c1ccc(Cl)cc1Cl,18%,>800 mg,–
